Assay results: ChEMBL document CHEMBL1123853, “A novel class of cardiotonics. Synthesis and pharmacological properties of [4-(substituted-amino)phenyl]pyridazinones and related derivatives” (1987)

Assays:
[1] = system: Canis familiaris; experiment: Inotropic activity determined by evaluating the maximum rate of rise in left ventricular pressure at a dose of 3 ug/kg administered intravenously […]; type: functional, Canis lupus familiaris, Muscle tissue
Summary of the method: (§1)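 Mongrel dogs of either sex, 7–15 kg, anesthetized with sodium pentobarbital (30 mg/kg iv), open-chest, intubated and ventilated on room air. Compounds given intravenously. A femoral artery catheter with pressure transducer recorded SBP and DBP. dP/dtmax, right ventricular contractile force, cardiac output and heart rate were also recorded, as % change at each iv dose.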

[2] = system: Canis familiaris; experiment: Inotropic activity determined by evaluating the % change in Heart Rate (HR) at a dose of 30 ug/kg administered intravenously […]; type: functional, Canis lupus familiaris; summary of the method: as §1
[3] = system: Canis familiaris; experiment: Inotropic activity determined by evaluating the % change in Systolic Blood Pressure (SBP) at a dose of 3 ug/kg administered intravenously […]; type: functional, Canis lupus familiaris, Muscle tissue; summary of the method: as §1
[4] = species: Canis familiaris; experiment: Positive inotropic in the isolated papillary muscle of the dog.; type: functional, Canis lupus familiaris
Summary of the method: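 Right ventricular anterior papillary muscle with septum, from mongrel dogs (7–12 kg, pentobarbital 30 mg/kg iv). It was perfused at about 100 mmHg via the septal artery with blood from a heparinized donor dog and paced at 120/min (1 ms pulses, about 1.5× threshold). Isometric tension was recorded. Saline solutions were injected intra-arterially, with amrinone as reference. ED15 (15% rise in developed tension) was taken from log dose-response curves. Results are mean ± SEM (n = 7) or mean ± range (n = 2).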

[5] = system: Canis familiaris; experiment: Inotropic activity determined by evaluating the % change in Systolic Blood Pressure (SBP) at a dose of 10 ug/kg administered intravenously […]; type: functional, Canis lupus familiaris; summary of the method: as §1
[6] = system: Canis familiaris; experiment: Inotropic activity determined by evaluating the % change in contractile force (CF) of right ventricle at a dose of 30 ug/kg administered intravenously […]; type: functional, Canis lupus familiaris, Heart right ventricle; summary of the method: as §1
[7] = system: Canis familiaris; experiment: Inotropic activity determined by evaluating the % change in Systolic Blood Pressure (SBP) at a dose of 30 ug/kg administered intravenously […]; type: functional, Canis lupus familiaris, Muscle tissue; summary of the method: as §1
[8] = system: Canis familiaris; experiment: Inotropic activity determined by evaluating the maximum rate of rise in left ventricular pressure at a dose of 30 ug/kg administered intravenously […]; type: functional, Canis lupus familiaris, Muscle tissue; summary of the method: as §1
[9] = system: Canis familiaris; experiment: Inotropic activity determined by evaluating the % change in Cardiac out put (CO)at a dose of 30 ug/kg administered intravenously […]; type: functional, Canis lupus familiaris; summary of the method: as §1
[10] = system: Canis familiaris; experiment: Inotropic activity determined by evaluating the % change in Diastolic Blood Pressure (DBP) at a dose of 10 ug/kg administered intravenously […]; type: functional, Canis lupus familiaris; summary of the method: as §1
[11] = system: Canis familiaris; experiment: Inotropic activity determined by evaluating the % change in Heart Rate (HR) at a dose of 10 ug/kg administered intravenously […]; type: functional, Canis lupus familiaris; summary of the method: as §1
[12] = system: Canis familiaris; experiment: Inotropic activity determined by evaluating the % change in Diastolic Blood Pressure (DBP) at a dose of 3 ug/kg administered intravenously […]; type: functional, Canis lupus familiaris; summary of the method: as §1
[13] = system: Canis familiaris; experiment: Inotropic activity determined by evaluating the maximum rate of rise in left ventricular pressure at a dose of 10 ug/kg administered intravenously […]; type: functional, Canis lupus familiaris, Muscle tissue; summary of the method: as §1
[14] = system: Canis familiaris; experiment: Inotropic activity determined by evaluating the % change in Diastolic Blood Pressure (DBP) at a dose of 30 ug/kg administered intravenously […]; type: functional, Canis lupus familiaris; summary of the method: as §1
[15] = species: Canis familiaris; experiment: Positive inotropic activity determined in the […](that produced 30% increase in dose- response curves [dP/dt(max)]); type: functional; settings: Canis lupus familiaris
Summary of the method: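 In the anesthetized open-chest dog (mongrel, 7–15 kg, pentobarbital 30 mg/kg iv, ventilated on room air), compounds were given intravenously and LV dP/dtmax was recorded. The dose giving a 30% rise in dP/dtmax was read from the dose-response curves. Results are mean ± SEM (n = 3) or mean ± range (n = 2).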

[16] = system: Canis familiaris; experiment: Inotropic activity determined by evaluating the % change in contractile force (CF) of right ventricle at a dose of 10 ug/kg administered intravenously […]; type: functional, Canis lupus familiaris, Heart right ventricle; summary of the method: as §1
[17] = system: Canis familiaris; experiment: Inotropic activity determined by evaluating the % change in contractile force (CF) of right ventricle at a dose of 3 ug/kg administered intravenously […]; type: functional, Canis lupus familiaris, Heart right ventricle; summary of the method: as §1
[18] = system: Canis familiaris; experiment: Inotropic activity determined by evaluating the % change in Cardiac out put (CO)at a dose of 10 ug/kg administered intravenously […]; type: functional, Canis lupus familiaris; summary of the method: as §1
[19] = system: Canis familiaris; experiment: Inotropic activity determined by evaluating the % change in Cardiac out put (CO)at a dose of 3 ug/kg administered intravenously […]; type: functional, Canis lupus familiaris; summary of the method: as §1
[20] = system: Canis familiaris; experiment: Inotropic activity determined by evaluating the % change in Heart Rate (HR) at a dose of 3 ug/kg administered intravenously […]; type: functional, Canis lupus familiaris; summary of the method: as §1
[21] = system: Canis familiaris; experiment: Inotropic activity determined by evaluating the % change in contractile force (CF) of right ventricle at a dose of 300 ug/kg administered intravenously […]; type: functional, Canis lupus familiaris, Heart right ventricle; summary of the method: as §1
[22] = system: Canis familiaris; experiment: Inotropic activity determined by evaluating the maximum rate of rise in left ventricular pressure at a dose of 300 ug/kg administered intravenously […]; type: functional, Canis lupus familiaris, Muscle tissue; summary of the method: as §1
[23] = system: Canis familiaris; experiment: Inotropic activity determined by evaluating the % change in Systolic Blood Pressure (SBP) at a dose of 300 ug/kg administered intravenously […]; type: functional, Canis lupus familiaris, Muscle tissue; summary of the method: as §1
[24] = system: Canis familiaris; experiment: Inotropic activity determined by evaluating the % change in Diastolic Blood Pressure (DBP) at a dose of 1000 ug/kg administered intravenously […]; type: functional, Canis lupus familiaris; summary of the method: as §1
[25] = system: Canis familiaris; experiment: 0 Inotropic activity determined by evaluating the % change in Systolic Blood Pressure (SBP) at a dose of 1000 ug/kg administered intravenously […]; type: functional, Canis lupus familiaris; summary of the method: as §1
[26] = system: Canis familiaris; experiment: Inotropic activity determined by evaluating the % change in contractile force (CF) of right ventricle at a dose of 1000 ug/kg administered intravenously […]; type: functional, Canis lupus familiaris, Heart right ventricle; summary of the method: as §1
[27] = system: Canis familiaris; experiment: Inotropic activity determined by evaluating the % change in Heart Rate (HR) at a dose of 1000 ug/kg administered intravenously […]; type: functional, Canis lupus familiaris; summary of the method: as §1
[28] = system: Canis familiaris; experiment: Inotropic activity determined by evaluating the % change in Diastolic Blood Pressure (DBP) at a dose of 300 ug/kg administered intravenously […]; type: functional, Canis lupus familiaris; summary of the method: as §1
[29] = system: Canis familiaris; experiment: Inotropic activity determined by evaluating the % change in Cardiac out put (CO)at a dose of 1000 ug/kg administered intravenously […]; type: functional, Canis lupus familiaris; summary of the method: as §1
[30] = system: Canis familiaris; experiment: Inotropic activity determined by evaluating the maximum rate of rise in left ventricular pressure at a dose of 1000 ug/kg administered intravenously […]; type: functional, Canis lupus familiaris, Muscle tissue; summary of the method: as §1
[31] = system: Canis familiaris; experiment: Inotropic activity determined by evaluating the % change in Heart Rate (HR) at a dose of 300 ug/kg administered intravenously […]; type: functional, Canis lupus familiaris, Muscle tissue; summary of the method: as §1
[32] = system: Canis familiaris; experiment: Inotropic activity determined by evaluating the % change in Cardiac out put (CO)at a dose of 300 ug/kg administered intravenously […]; type: functional, Canis lupus familiaris; summary of the method: as §1

SMILES: Cl.O=C1CCC(c2ccc(Nc3ccncc3)cc2)=NN1
- dP/dt [1]: 20.9%
- Change of HR [2]: 17.4%
- Change of SBP [3]: -7.9%
- ED15 [4]: 4.1 µg
- Change of SBP [5]: -16.1%
- Change of CF [6]: 78.9%
- Change of SBP [7]: -24.9%
- dP/dt [8]: 69.1%
- Change of CO [9]: 27.7%
- Change of DBP [10]: -22%
- Change of HR [11]: 9.9%
- Change of DBP [12]: -10.9%
- dP/dt [13]: 37.3%
- Change of DBP [14]: -32.9%
- ED30 [15]: 8.5 µg/kg
- Change of CF [16]: 56.4%
- Change of CF [17]: 34.4%
- Change of CO [18]: 17.2%
- Change of CO [19]: 12.6%
- Change of HR [20]: 5.8%

SMILES: Cc1cc(O)nnc1-c1ccc(Nc2ccncc2)cc1.Cl
- ED15 [4]: 165 µg
- Change of CF [21]: -1.1%
- dP/dt [22]: -2.2%
- Change of SBP [23]: 0.5%
- Change of DBP [24]: 1.4%
- ED30 [15]: > 1000 µg/kg
- Change of SBP [25]: 1.9%
- Change of CF [26]: 10.5%
- Change of HR [27]: 5.8%
- Change of DBP [28]: -0.3%
- Change of CO [29]: 7.6%
- dP/dt [30]: 6.2%
- Change of HR [31]: -1.3%
- Change of CO [32]: 9.6%
